In general, IC50 refers to the point on the concentration scale where inhibition reaches its midpoint.

Drawing on ChEMBL document CHEMBL2163327, “Design, synthesis, and evaluation of potential prodrugs of DFMO for reductive activation” (Bioorg Med Chem Lett, 2012), this text covers IC50 and Activity for ten compounds.

Molecules are shown by their SMILES.

Experiment [1] concerns Trypanosoma brucei. The experiment can be described thus: Antitrypanosomal activity against wild type Trypanosoma brucei bloodstream form assessed as growth inhibition after 3 days by Alamar blue assay. The experiment is classed as functional, organism-based. To be noted: 72 h. The method in brief: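 Bloodstream-form T. brucei seeded at 1 × 10³ per mL in growth medium with a range of test compound concentrations; 3 days at 37 °C, then alamarBlue added and incubation continued 16 h before reading.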
A general note: The colour change of resazurin is a common sign of viable cells or microbes.

In experiment [2] the test system is Trypanosoma brucei. The experiment can be described thus: Activity of His-tagged Trypanosoma brucei nitroreductase assessed as oxidation of NADH. The method in brief:
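Purified His-tagged T. brucei nitroreductase (TbNTR) incubated with test compound; NADH consumption followed as change in absorbance at 340 nm.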

Experiment [3] deals with Trypanosoma brucei. The experiment in a line: Antitrypanosomal activity against Trypanosoma brucei bloodstream form overexpressing nitroreductase assessed as growth inhibition after 3 days by Alamar blue assay. The conditions noted are these: 72 h. The experiment is classed as functional, organism-based. The method in brief:
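Bloodstream-form T. brucei induced to express elevated nitroreductase, with non-induced parasites as controls. Parasites seeded at 1 × 10³ mL⁻¹ in growth medium with a range of test-compound concentrations and incubated 3 days at 37 °C. alamarBlue was then added for a further 16 h as the viability read-out.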

Consider `O=C(NCCCC(NC(=O)OCc1ccc([N+](=O)[O-])cc1)(C(=O)O)C(F)F)OCc1ccc([N+](=O)[O-])cc1` (configuration not stated), for which, in the experiment on Trypanosoma brucei [1], the IC50 was more than 100 µM. Moreover, in the experiment with Trypanosoma brucei [2], the Activity turned out to be 140 nmol/min/mg.
The matching figures for `NCCCC(N)(C(=O)OCc1ccc([N+](=O)[O-])cc1F)C(F)F` (configuration not stated): more than 100 µM and 203 nmol/min/mg.
`NCCCC(N)(C(=O)OCc1ccc([N+](=O)[O-])cc1)C(F)F` (configuration not stated): the IC50 in the experiment with Trypanosoma brucei [1] is more than 100 µM. The Activity in the experiment on Trypanosoma brucei [2] turned out to be 60 nmol/min/mg.
Consider `NC(CCCNC(=O)OCc1ccc([N+](=O)[O-])cc1)(C(=O)O)C(F)F` (configuration not stated), for which the IC50 in the experiment with Trypanosoma brucei [1] was more than 100 µM. Further, the Activity in the experiment with Trypanosoma brucei [2] was 33 nmol/min/mg.
The matching figures for `NCCCC(NC(=O)OCc1ccc([N+](=O)[O-])cc1F)(C(=O)O)C(F)F` (configuration not stated): more than 100 µM and 227 nmol/min/mg.
For `CC1CS(=O)(=O)CCN1/N=C/c1ccc([N+](=O)[O-])o1` (configuration not stated) [NIFURTIMOX], the IC50 came out at 0.26 µM with Trypanosoma brucei [3] and 1.83 µM in the experiment with Trypanosoma brucei [1]. Besides, the Activity in the experiment on Trypanosoma brucei [2] was found to be 423 nmol/min/mg.
The matching figures for `NC(CCCNC(=O)OCc1ccc([N+](=O)[O-])cc1F)(C(=O)O)C(F)F` (configuration not stated): 39.9 µM, 39.5 µM and 260 nmol/min/mg.
On to `NCCCC(NC(=O)OCc1ccc([N+](=O)[O-])cc1)(C(=O)O)C(F)F` (configuration not stated), for which the IC50 in the experiment on Trypanosoma brucei [1] was more than 100 µM. The Activity with Trypanosoma brucei [2] is 42 nmol/min/mg.
Turning to `O=C(NCCCC(NC(=O)OCc1ccc([N+](=O)[O-])cc1F)(C(=O)O)C(F)F)OCc1ccc([N+](=O)[O-])cc1F` (configuration not stated), the half-inhibitory concentration (IC50) with Trypanosoma brucei [1] was more than 100 µM. In addition, the Activity with Trypanosoma brucei [2] was found to be 312 nmol/min/mg.
On to `NCCCC(N)(C(=O)O)C(F)F` (configuration not stated) [EFLORNITHINE], for which the half-inhibitory concentration (IC50) in the experiment on Trypanosoma brucei [1] worked out at 8.3 µM. Further, the Activity in the experiment with Trypanosoma brucei [2] amounted to 21 nmol/min/mg.
